Calls of active or inactive are those of the source. The rule behind the calls is not given here.
Columns and labels:
[1] = Cytotoxicity against human NTUB1 cells assessed as cell viability at >30 uM after 72 hrs by MTT assay; assay type: functional
Summary of the method: (§1)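 Cells grown in RPMI 1640 with 10% FBS, penicillin/streptomycin and 2 mM L-glutamine at 37 °C under 5% CO₂. Seeded 1800 cells/well, left overnight, then given graded compound concentrations for 72 h; compounds diluted from DMSO, 0.1% DMSO in medium and in controls. MTT 2 mg/mL in PBS for 3 h, formazan dissolved in DMSO, absorbance 540 nm. Viability given as % of control; IC50 by median-effect analysis, mean ± SD.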

[2] = Cytotoxicity against human NTUB1 cells after 72 hrs by MTT assay; assay type: functional, cell-based; settings: NTUB1, 72 h; summary of the method: as §1
NTUB1 [3] = test: Increase in intracellular reactive oxygen species level in human NTUB1 cells at 40 uM after 48 hrs in presence of 1 mM N-acetyl-cysteine by DCFH-DA staining; assay type: functional, cell-based
Summary of the method: (§2)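 NTUB1 cells treated for 24 or 48 h, with or without 1 mM N-acetylcysteine. DCFH-DA (10 µM) added 30 min before harvest; cells then trypsinized, PBS-washed, and DCF green fluorescence read at once by flow cytometry through a 525 nm band-pass filter. Three independent experiments.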

[4] = Cell cycle arrest in human NTUB1 cells assessed as accumulation at G1 phase at 20 uM after 24 hrs using propidium iodide staining by flow cytometry; assay type: functional, cell-based
Summary of the method: (§3)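 NTUB1 cells plated at 8 × 10⁵ per 10 cm dish and exposed to compound for 24 or 48 h; untreated controls got medium alone. Cells trypsinized, PBS-washed and fixed overnight in ice-cold MeOH at −20 °C, then stained with 50 µg/mL propidium iodide plus RNase A. DNA content was read by flow cytometry, with apoptosis taken as sub-G1 accumulation. Three independent experiments.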

[5] = Cell cycle arrest in human NTUB1 cells assessed as accumulation at G2/M phase at 20 uM after 24 hrs using propidium iodide staining by flow cytometry; assay type: functional, cell-based; summary of the method: as §3
[6] = Cell cycle arrest in human NTUB1 cells assessed as accumulation at S phase at 20 uM after 24 hrs using propidium iodide staining by flow cytometry; assay type: functional, cell-based; summary of the method: as §3
[7] = Induction of apoptosis in human NTUB1 cells assessed as accumulation at subG1 phase at 40 uM after 48 hrs using propidium iodide staining by flow cytometry; assay type: functional; summary of the method: as §3
A549 = test: Cytotoxicity against human A549 cells at 50 uM after 72 hrs by MTT assay; assay type: functional, cell-based; summary of the method: as §1
NTUB1 [8] = test: Increase in intracellular reactive oxygen species level in human NTUB1 cells at 40 uM after 24 hrs by DCFH-DA staining; assay type: functional, cell-based; summary of the method: as §2
NTUB1 [9] = test: Increase in intracellular reactive oxygen species level in human NTUB1 cells at 20 uM after 48 hrs by DCFH-DA staining; assay type: functional, cell-based; summary of the method: as §2
[10] = Induction of apoptosis in human NTUB1 cells assessed as accumulation at subG1 phase at 10 uM after 24 hrs using propidium iodide staining by flow cytometry; assay type: functional; summary of the method: as §3
[11] = Cell cycle arrest in human NTUB1 cells assessed as accumulation at G1 phase at 20 uM after 48 hrs using propidium iodide staining by flow cytometry; assay type: functional, cell-based; summary of the method: as §3
[12] = Cell cycle arrest in human NTUB1 cells assessed as accumulation at S phase at 10 uM after 24 hrs using propidium iodide staining by flow cytometry; assay type: functional, cell-based; summary of the method: as §3
[13] = Cell cycle arrest in human NTUB1 cells assessed as accumulation at G2/M phase at 10 uM after 24 hrs using propidium iodide staining by flow cytometry; assay type: functional, cell-based; summary of the method: as §3
[14] = Cell cycle arrest in human NTUB1 cells assessed as accumulation at S phase at 40 uM after 48 hrs using propidium iodide staining by flow cytometry; assay type: functional, cell-based; summary of the method: as §3
NTUB1 [15] = test: Increase in intracellular reactive oxygen species level in human NTUB1 cells at 40 uM after 24 hrs in presence of 1 mM N-acetyl-cysteine by DCFH-DA staining; assay type: functional, cell-based; summary of the method: as §2
PC-3 = test: Cytotoxicity against human PC3 cells at 50 uM after 72 hrs by MTT assay; assay type: functional, cell-based; summary of the method: as §1
[16] = Cell cycle arrest in human NTUB1 cells assessed as accumulation at G2/M phase at 40 uM after 48 hrs using propidium iodide staining by flow cytometry; assay type: functional, cell-based; summary of the method: as §3
[17] = Cell cycle arrest in human NTUB1 cells assessed as accumulation at G1 phase at 40 uM after 48 hrs using propidium iodide staining by flow cytometry; assay type: functional, cell-based; summary of the method: as §3
NTUB1 [18] = test: Increase in intracellular reactive oxygen species level in human NTUB1 cells at 20 uM after 48 hrs in presence of 1 mM N-acetyl-cysteine by DCFH-DA staining; assay type: functional, cell-based; summary of the method: as §2
[19] = Cell cycle arrest in human NTUB1 cells assessed as accumulation at G2/M phase at 20 uM after 48 hrs using propidium iodide staining by flow cytometry; assay type: functional, cell-based; summary of the method: as §3
[20] = Cell cycle arrest in human NTUB1 cells assessed as accumulation at G1 phase at 40 uM after 24 hrs using propidium iodide staining by flow cytometry; assay type: functional, cell-based; summary of the method: as §3
[21] = Induction of apoptosis in human NTUB1 cells assessed as accumulation at subG1 phase at 20 uM after 24 hrs using propidium iodide staining by flow cytometry; assay type: functional; summary of the method: as §3
[22] = Induction of apoptosis in human NTUB1 cells assessed as accumulation at subG1 phase at 40 uM after 24 hrs using propidium iodide staining by flow cytometry; assay type: functional; summary of the method: as §3
[23] = Cell cycle arrest in human NTUB1 cells assessed as accumulation at S phase at 40 uM after 24 hrs using propidium iodide staining by flow cytometry; assay type: functional, cell-based; summary of the method: as §3
NTUB1 [24] = test: Increase in intracellular reactive oxygen species level in human NTUB1 cells at 40 uM after 48 hrs by DCFH-DA staining; assay type: functional, cell-based; summary of the method: as §2
[25] = Cell cycle arrest in human NTUB1 cells assessed as accumulation at G2/M phase at 40 uM after 24 hrs using propidium iodide staining by flow cytometry; assay type: functional, cell-based; summary of the method: as §3
[26] = Cell cycle arrest in human NTUB1 cells assessed as accumulation at S phase at 20 uM after 48 hrs using propidium iodide staining by flow cytometry; assay type: functional, cell-based; summary of the method: as §3
[27] = Induction of apoptosis in human NTUB1 cells assessed as accumulation at subG1 phase at 20 uM after 48 hrs using propidium iodide staining by flow cytometry; assay type: functional; summary of the method: as §3
[28] = Cell cycle arrest in human NTUB1 cells assessed as accumulation at G1 phase at 10 uM after 24 hrs using propidium iodide staining by flow cytometry; assay type: functional, cell-based; summary of the method: as §3
Tubulin (Homo sapiens) = Tubulin (Homo sapiens) (UniProt P68371+Q9H4B7+P0DPH7+P68366+Q13509+Q71U36+P04350+Q3ZCM7+P07437+P68363+Q9BQE3+Q6PEY2+Q13885+Q9BVA1+Q9BUF5); test: Inhibition of tubulin polymerization in human NTUB1 cells assessed as blockade of microtubule assembly at 10 nM by indirect immunofluorescence staining; assay type: cell-based
Summary of the method: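 NTUB1 cells on coverslips were treated for 24 h, then fixed in 2% formaldehyde/PBS for 20 min and in cold methanol (−20 °C) for 3 min. Stained with anti-α-tubulin monoclonal antibody for 3 h at room temperature, then rhodamine-conjugated secondary antibody for 1 h in the dark. Mounted in 80% glycerol/PBS and examined by fluorescence microscopy.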

Q: What does the source list for `C[C@H]1[C@H](C)CC[C@]2(C(=O)OCC(=O)OC(C)(C)C)CC[C@]3(C)C(=CC[C@@H]4[C@@]5(C)CC[C@H](O)C(C)(C)[C@@H]5CC[C@]43C)[C@H]12`?
A: Activity [1]: 64.85%; IC50 [2]: > 30 µM

Q: With `COC(=O)[C@]12CC[C@@H](C)[C@H](C)[C@H]1C1=CC[C@@H]3[C@@]4(C)CCC(=O)C(C)(C)[C@@H]4CC[C@@]3(C)[C@]1(C)CC2` as the compound, how does the IC50 [2] read?
A: 29.6 µM

Q: For `CCC(=O)O[C@H]1CC[C@]2(C)[C@H]3CC=C4[C@@H]5[C@@H](C)[C@H](C)CC[C@]5(C(=O)O)CC[C@@]4(C)[C@]3(C)CC[C@H]2C1(C)C`, which Activity [1] is on record?
A: 72.53%

Q: What about the IC50 [2] of the same compound?
A: > 30 µM

Q: Which IC50 [2] does the source give for `CCCOC(=O)[C@]12CC[C@@H](C)[C@H](C)[C@H]1C1=CC[C@@H]3[C@@]4(C)CC[C@H](O)C(C)(C)[C@@H]4CC[C@@]3(C)[C@]1(C)CC2` here?
A: 18.3 µM

Q: For `CCCC(=O)O[C@H]1CC[C@]2(C)[C@H]3CC=C4[C@@H]5[C@@H](C)[C@H](C)CC[C@]5(C(=O)O)CC[C@@]4(C)[C@]3(C)CC[C@H]2C1(C)C`, which Activity [1] is on record?
A: 76.47%

Q: And the IC50 [2]?
A: > 30 µM

Q: What does the source list for `C=C(C)[C@@H]1CC[C@]2(C)[C@H](CC=C3[C@@H]4[C@@H](C)[C@H](C)CC[C@]4(C(=O)O)CC[C@]32C)[C@@]1(C)CCC(=O)OC`?
A: Activity [1]: 62.77%; IC50 [2]: > 30 µM

Q: Which IC50 [2] does the source give for `C[C@H]1[C@H](C)CC[C@]2(C(=O)O)CC[C@]3(C)C(=CC[C@@H]4[C@@]5(C)CC[C@H](O)C(C)(C)[C@@H]5CC[C@]43C)[C@H]12` [URSOLIC ACID] here?
A: 29.4 µM

Q: Which IC50 [2] does the source give for `CCOC(=O)[C@]12CC[C@@H](C)[C@H](C)[C@H]1C1=CC[C@@H]3[C@@]4(C)CC[C@H](O)C(C)(C)[C@@H]4CC[C@@]3(C)[C@]1(C)CC2` here?
A: 13.5 µM

Q: What does the source list for `CC(C)OC(=O)[C@]12CC[C@@H](C)[C@H](C)[C@H]1C1=CC[C@@H]3[C@@]4(C)CC[C@H](O)C(C)(C)[C@@H]4CC[C@@]3(C)[C@]1(C)CC2`?
A: Activity (NTUB1 [3]): Active; Activity [4]: 51%; Activity [5]: 9.18%; Activity [6]: 15.8%; Activity [7]: 43.81%; Activity (A549): Active; Activity (NTUB1 [8]): Active; Activity (NTUB1 [9]): Active; Activity [10]: 13.8%; Activity [11]: 52.1%; Activity [12]: 31.7%; Activity [13]: 15.3%; Activity [14]: 1.31%; Activity (NTUB1 [15]): inactive; Activity (PC-3): Active; Activity [16]: 1.96%; Activity [17]: 8.53%; IC50 [2]: 7.97 µM; Activity (NTUB1 [18]): Active; Activity [19]: 16.2%; Activity [20]: 58.1%; Activity [21]: 23.5%; Activity [22]: 23.73%; Activity [23]: 4.53%; Activity (NTUB1 [24]): Active; Activity [25]: 11%; Activity [26]: 20.5%; Activity [27]: 6.73%; Activity [28]: 33.9%

Q: Which Activity (Tubulin (Homo sapiens)) does the source give for `CC(=O)O[C@H]1C(=O)[C@@]2(C)[C@H]([C@H](OC(=O)c3ccccc3)[C@]3(O)C[C@H](OC(=O)[C@H](O)[C@@H](NC(=O)c4ccccc4)c4ccccc4)C(C)=C1C3(C)C)[C@]1(OC(C)=O)CO[C@@H]1C[C@@H]2O` here?
A: Active

Q: For `C[C@H]1[C@H](C)CC[C@]2(C(=O)OCCO)CC[C@]3(C)C(=CC[C@@H]4[C@@]5(C)CC[C@H](O)C(C)(C)[C@@H]5CC[C@]43C)[C@H]12`, which IC50 [2] is on record?
A: 19.5 µM

Q: For `CC(C)CC(=O)O[C@H]1CC[C@]2(C)[C@H]3CC=C4[C@@H]5[C@@H](C)[C@H](C)CC[C@]5(C(=O)O)CC[C@@]4(C)[C@]3(C)CC[C@H]2C1(C)C`, which IC50 [2] is on record?
A: 31 µM
